Assay results: ChEMBL document CHEMBL1154522, “Aryl sulfamates are broad spectrum inactivators of sulfatases: effects on sulfatases from various sources” (Bioorg Med Chem Lett, 2009)

How the values were obtained:
Haliotis corrugata [1] = experiment: Inhibition of abalone entrails type 8 recombinant sulfatase expressed in Escherichia coli by fast phase inactivation
Haliotis corrugata [2] = experiment: Protection against inactivation in abalone entrails type 8 recombinant sulfatase expressed in Escherichia coli assessed as ratio of residual enzyme activity to initial activity at 0.5 mM after 25 seconds using 4-nitrophenyl sulfate as substrate
Method in brief: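 Abalone sulfatase given 0.5 mM sulfamate at pH 7 with or without 30 mM 4-nitrophenyl sulfate; residual activity assayed 25 s after inactivator addition, expressed as vres/v0 against an untreated control.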

Helix pomatia [3] = experiment: Ratio of Kinact to Ki for Helix pomatia type H1 recombinant sulfatase expressed in Escherichia coli
Method in brief: (§1)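 Snail sulfatase incubated at pH 7 with 0–500 µM 3-nitrophenyl sulfamate; residual activity plotted semi-logarithmically against time, and pseudo-first-order rates replotted against inactivator concentration to fit Ki and kinact (E + I ⇌ E·I → E–P).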

[4] = biological target: Arylsulfatase (Pseudomonas aeruginosa (strain ATCC 15692 / PAO1 / 1C / PRS 101 / LMG12228)) (UniProt P51691); experiment: Ratio of Kinact to Ki for Pseudomonas aeruginosa recombinant arylsulfatase A expressed in Escherichia coli
[5] = biological target: Arylsulfatase (Pseudomonas aeruginosa (strain ATCC 15692 / PAO1 / 1C / PRS 101 / LMG12228)) (UniProt P51691); experiment: Inhibition of Pseudomonas aeruginosa recombinant arylsulfatase A expressed in Escherichia coli
Haliotis corrugata [6] = experiment: Ratio of Kinact to Ki for abalone entrails type 8 recombinant sulfatase expressed in Escherichia coli by slow phase inactivation
Patella vulgata [7] = experiment: Ratio of Kinact to Ki for Patella vulgata type 5 recombinant sulfatase expressed in Escherichia coli
Method in brief: (§2)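 Limpet sulfatase at pH 7 with 0–12.5 mM sulfamate; semi-logarithmic plots of residual activity over time, inactivation rates replotted against concentration to give Ki and kinact.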

Helix pomatia [8] = experiment: Inhibition of Helix pomatia type H1 recombinant sulfatase expressed in Escherichia coli; method in brief: as §1
Haliotis corrugata [9] = experiment: Inhibition of abalone entrails type 8 recombinant sulfatase expressed in Escherichia coli by slow phase inactivation
Haliotis corrugata [10] = experiment: Ratio of Kinact to Ki for abalone entrails type 8 recombinant sulfatase expressed in Escherichia coli by fast phase inactivation
Patella vulgata [11] = experiment: Protection against inactivation in Patella vulgata type 5 recombinant sulfatase expressed in Escherichia coli assessed as ratio of residual enzyme activity to initial activity at 1 mM after 20 seconds using 4-nitrophenyl sulfate as substrate
Method in brief: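 Limpet sulfatase given 1 mM sulfamate at pH 7 with or without 79 mM 4-nitrophenyl sulfate; residual activity assayed 20 s after inactivator addition, expressed as vres/v0 against an untreated control.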

Patella vulgata [12] = experiment: Inhibition of Patella vulgata type 5 recombinant sulfatase expressed in Escherichia coli; method in brief: as §2
Helix pomatia [13] = experiment: Activity at Helix pomatia type H1 recombinant sulfatase expressed in Escherichia coli
Method in brief: (§3)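 Hydrolysis of potassium 4-nitrophenyl sulfate followed by release of 4-nitrophenol; Vmax is expressed per mg protein and Km in mM; Vmax/Km is derived from these.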

[14] = biological target: Arylsulfatase (Pseudomonas aeruginosa (strain ATCC 15692 / PAO1 / 1C / PRS 101 / LMG12228)) (UniProt P51691); experiment: Ratio of Vmax/Km for Pseudomonas aeruginosa recombinant arylsulfatase A expressed in Escherichia coli; method in brief: as §3
Helix pomatia [15] = experiment: Activity at Helix pomatia type H1 recombinant sulfatase expressed in Escherichia coli assessed per mg of protein; method in brief: as §3
Haliotis corrugata [16] = experiment: Ratio of Vmax/Km for abalone entrails type 8 recombinant sulfatase expressed in Escherichia coli
Haliotis corrugata [17] = experiment: Activity at abalone entrails type 8 recombinant sulfatase expressed in Escherichia coli assessed per mg of protein
Method in brief: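 Crude limpet or abalone enzyme hydrolysing potassium 4-nitrophenyl sulfate; 4-nitrophenol release read at 410 nm; 10 mM α-cyclodextrin added to raise sensitivity (Δε410 14400 M−1 cm−1 at pH 7); Vmax per mg protein, Km in mM.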

Haliotis corrugata [18] = experiment: Activity at abalone entrails type 8 recombinant sulfatase expressed in Escherichia coli
Patella vulgata [19] = experiment: Activity at Patella vulgata type 5 recombinant sulfatase expressed in Escherichia coli
Helix pomatia [20] = experiment: Ratio of Vmax/Km for Helix pomatia type H1 recombinant sulfatase expressed in Escherichia coli; method in brief: as §3

Arylsulfatase (Pseudomonas aeruginosa (strain ATCC 15692 / PAO1 / 1C / PRS 101 / LMG12228)), sequence (P51691 whole entry): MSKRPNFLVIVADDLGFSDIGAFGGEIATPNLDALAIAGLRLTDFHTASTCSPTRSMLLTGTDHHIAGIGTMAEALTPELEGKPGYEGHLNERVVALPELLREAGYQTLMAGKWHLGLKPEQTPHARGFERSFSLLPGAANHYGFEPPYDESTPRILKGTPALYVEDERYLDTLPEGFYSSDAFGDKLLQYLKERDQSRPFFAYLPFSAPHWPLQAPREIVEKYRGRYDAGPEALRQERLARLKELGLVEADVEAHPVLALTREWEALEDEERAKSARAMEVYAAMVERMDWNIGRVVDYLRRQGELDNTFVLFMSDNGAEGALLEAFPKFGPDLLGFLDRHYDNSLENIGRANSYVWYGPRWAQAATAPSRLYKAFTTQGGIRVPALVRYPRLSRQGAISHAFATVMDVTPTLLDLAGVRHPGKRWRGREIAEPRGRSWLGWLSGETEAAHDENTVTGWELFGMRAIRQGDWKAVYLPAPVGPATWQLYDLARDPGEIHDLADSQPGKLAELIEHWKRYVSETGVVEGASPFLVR

Row | Structure (SMILES) | T1/2 (Haliotis corrugata [1]) | Ratio (Haliotis corrugata [2]) | Ratio (Helix pomatia [3]) | Ratio [4] | T1/2 [5] | Ratio (Haliotis corrugata [6]) | Ratio (Patella vulgata [7]) | T1/2 (Helix pomatia [8]) | T1/2 (Haliotis corrugata [9]) | Ratio (Haliotis corrugata [10]) | Ratio (Patella vulgata [11]) | T1/2 (Patella vulgata [12]) | Km (Helix pomatia [13]) | Vmax/Km [14] | Vmax (Helix pomatia [15]) | Vmax/Km (Haliotis corrugata [16]) | Vmax (Haliotis corrugata [17]) | Km (Haliotis corrugata [18]) | Km (Patella vulgata [19]) | Vmax/Km (Helix pomatia [20])
1 | NS(=O)(=O)Oc1cccc([N+](=O)[O-])c1 | 10 s | 1.01 | 1.19 s⁻¹ mM⁻¹ | 480 s⁻¹ mM⁻¹ | 11 s | 0.0005 s⁻¹ mM⁻¹ | 0.038 s⁻¹ mM⁻¹ | 17 s | 4.28 min | 0.043 s⁻¹ mM⁻¹ | 0.91 | 18 s |  |  |  |  |  |  |  | 
2 | O=[N+]([O-])c1ccc(OS(=O)(=O)O)cc1 |  |  |  |  |  |  |  |  |  |  |  |  | 2030 µM | 7900 | 0.319 mmol/min/mg | 0.066 | 0.68 mmol/min/mg | 10.2 mM | 10 mM | 0.157
